Experiment [1] deals with Tyrosine-protein kinase Blk (Homo sapiens) (UniProt P51451). The experiment is described as follows: Residual activity of BLK at 0.1 uM by microplate scintillation counting.
For experiment [2], the target named is Serine/threonine-protein kinase 24 (Homo sapiens) (UniProt Q9Y6E0). The experiment is described as follows: Residual activity of MST3 at 0.1 uM by microplate scintillation counting.
For experiment [3], the target named is T1, Serine/threonine-protein kinase PLK4 (Homo sapiens) (UniProt O00444).
T1 sequence (whole entry): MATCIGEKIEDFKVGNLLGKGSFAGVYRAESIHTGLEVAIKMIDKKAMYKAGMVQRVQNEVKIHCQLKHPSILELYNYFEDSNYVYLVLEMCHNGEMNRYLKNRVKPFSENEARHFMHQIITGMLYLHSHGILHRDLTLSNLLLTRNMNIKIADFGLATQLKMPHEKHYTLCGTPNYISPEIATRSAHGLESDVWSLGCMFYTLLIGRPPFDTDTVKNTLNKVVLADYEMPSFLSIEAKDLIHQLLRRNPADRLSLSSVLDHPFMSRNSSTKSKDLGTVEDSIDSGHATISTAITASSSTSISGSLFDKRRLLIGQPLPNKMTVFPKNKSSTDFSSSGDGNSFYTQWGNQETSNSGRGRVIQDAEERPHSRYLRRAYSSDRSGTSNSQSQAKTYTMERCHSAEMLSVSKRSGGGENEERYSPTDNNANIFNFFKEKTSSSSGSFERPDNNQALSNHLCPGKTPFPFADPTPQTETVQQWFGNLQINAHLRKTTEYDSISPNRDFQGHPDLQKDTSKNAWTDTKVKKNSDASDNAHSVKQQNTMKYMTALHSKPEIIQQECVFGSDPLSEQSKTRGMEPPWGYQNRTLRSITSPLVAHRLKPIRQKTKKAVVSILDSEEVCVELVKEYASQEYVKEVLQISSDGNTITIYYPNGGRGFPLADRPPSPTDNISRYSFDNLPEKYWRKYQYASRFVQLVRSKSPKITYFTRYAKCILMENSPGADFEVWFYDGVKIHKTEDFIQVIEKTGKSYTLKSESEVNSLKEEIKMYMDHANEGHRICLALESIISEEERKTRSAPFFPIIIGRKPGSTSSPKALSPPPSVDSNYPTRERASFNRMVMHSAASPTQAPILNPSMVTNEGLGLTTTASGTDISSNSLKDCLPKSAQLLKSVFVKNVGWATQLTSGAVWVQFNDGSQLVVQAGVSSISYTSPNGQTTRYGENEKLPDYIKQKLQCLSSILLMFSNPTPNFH
Kind of experiment: Residual activity of SAK at 1 uM by microplate scintillation counting.

Experiment [4] deals with Mitogen-activated protein kinase 10 (Homo sapiens) (UniProt P53779). Kind of experiment: Residual activity of JNK3 at 10 uM by microplate scintillation counting.
Experiment [5] concerns the target T2, Aurora kinase A (Homo sapiens) (UniProt O14965).
T2 sequence (whole entry): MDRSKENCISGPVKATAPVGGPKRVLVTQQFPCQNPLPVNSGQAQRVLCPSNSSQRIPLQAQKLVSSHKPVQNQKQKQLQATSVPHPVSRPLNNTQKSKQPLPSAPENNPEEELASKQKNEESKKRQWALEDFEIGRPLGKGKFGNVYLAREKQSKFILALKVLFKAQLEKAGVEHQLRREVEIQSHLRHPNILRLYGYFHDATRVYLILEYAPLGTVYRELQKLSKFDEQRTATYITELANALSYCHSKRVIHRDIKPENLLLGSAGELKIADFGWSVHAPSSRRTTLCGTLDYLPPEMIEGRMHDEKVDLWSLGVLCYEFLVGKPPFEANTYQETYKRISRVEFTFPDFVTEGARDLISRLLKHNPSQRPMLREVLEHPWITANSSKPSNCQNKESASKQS
The experiment is described as follows: Residual activity of Aurora-A at 10 uM by microplate scintillation counting.

Experiment [6] has as its target Ephrin type-A receptor 4 (Homo sapiens) (UniProt P54764). Kind of experiment: Residual activity of EPHA4 at 0.1 uM by microplate scintillation counting.
Experiment [7] deals with Death-associated protein kinase 3 (Homo sapiens) (UniProt O43293). Kind of experiment: Residual activity of DAPK3 at 10 uM by microplate scintillation counting.
Experiment [8] addresses Angiopoietin-1 receptor (Homo sapiens, UniProt Q02763). The experiment is described as follows: Inhibition of TIE2 in human HCT116 cells by cellular phosphorylation assay. It counts as cell-based, HCT-116. A digest of the protocol:
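TIE2 autophosphorylation in cells expressing the receptor. Compound was applied, cells were stimulated, then lysed with phosphoprotein levels preserved. Phosphorylation was quantified by sandwich ELISA with a receptor-specific capture antibody and anti-phosphotyrosine antibody, relative to the stimulated high control.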

Experiment [9] concerns the target T3, Tyrosine-protein kinase Tec (Homo sapiens) (UniProt P42680).
T3 sequence (whole entry): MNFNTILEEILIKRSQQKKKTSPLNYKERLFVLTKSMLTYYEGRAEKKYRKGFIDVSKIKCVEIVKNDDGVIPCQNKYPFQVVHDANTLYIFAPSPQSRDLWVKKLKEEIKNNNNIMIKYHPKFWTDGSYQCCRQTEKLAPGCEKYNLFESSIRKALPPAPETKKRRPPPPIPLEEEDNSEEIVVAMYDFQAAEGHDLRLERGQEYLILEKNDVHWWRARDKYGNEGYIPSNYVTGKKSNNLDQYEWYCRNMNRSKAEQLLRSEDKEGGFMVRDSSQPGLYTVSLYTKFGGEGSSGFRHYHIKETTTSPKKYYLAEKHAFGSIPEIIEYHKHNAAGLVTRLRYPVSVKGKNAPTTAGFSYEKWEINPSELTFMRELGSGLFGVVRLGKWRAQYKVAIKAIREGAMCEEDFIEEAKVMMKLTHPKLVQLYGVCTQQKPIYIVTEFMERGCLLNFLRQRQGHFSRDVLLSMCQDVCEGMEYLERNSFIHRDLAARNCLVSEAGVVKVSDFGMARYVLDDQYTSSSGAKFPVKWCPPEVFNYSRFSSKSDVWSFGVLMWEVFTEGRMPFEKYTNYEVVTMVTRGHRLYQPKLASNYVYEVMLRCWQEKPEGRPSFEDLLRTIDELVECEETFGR
The experiment is described as follows: Residual activity of TEC at 1 uM by microplate scintillation counting.

The target in experiment [10] is Tyrosine-protein kinase JAK2 (Homo sapiens) (UniProt O60674). The experiment is described as follows: Residual activity of JAK2 at 1 uM by microplate scintillation counting.
In experiment [11] the target is Serine/threonine-protein kinase MARK1 (Homo sapiens) (UniProt Q9P0L2). The experiment is described as follows: Residual activity of MARK1 at 10 uM by microplate scintillation counting.
Experiment [12] addresses Ribosomal protein S6 kinase alpha-2 (Homo sapiens) (UniProt Q15349). Kind of experiment: Residual activity of RPS6KA2 at 0.1 uM by microplate scintillation counting.
The target in experiment [13] is Tyrosine-protein kinase CSK (Homo sapiens) (UniProt P41240). The experiment is described as follows: Residual activity of CSK at 10 uM by microplate scintillation counting.
In experiment [14] the target is Activated CDC42 kinase 1 (Homo sapiens) (UniProt Q07912). Kind of experiment: Residual activity of ACK1 at 1 uM by microplate scintillation counting.
Experiment [15] concerns Tyrosine-protein kinase ABL1 (Homo sapiens), P00519 [T315I]. Kind of experiment: Residual activity of ABL1 T315I mutant at 0.1 uM by microplate scintillation counting.

SMILES strings stand for the structures.

Chain of Serine/threonine-protein kinase MARK1 (Homo sapiens) (Q9P0L2 whole entry, looked up): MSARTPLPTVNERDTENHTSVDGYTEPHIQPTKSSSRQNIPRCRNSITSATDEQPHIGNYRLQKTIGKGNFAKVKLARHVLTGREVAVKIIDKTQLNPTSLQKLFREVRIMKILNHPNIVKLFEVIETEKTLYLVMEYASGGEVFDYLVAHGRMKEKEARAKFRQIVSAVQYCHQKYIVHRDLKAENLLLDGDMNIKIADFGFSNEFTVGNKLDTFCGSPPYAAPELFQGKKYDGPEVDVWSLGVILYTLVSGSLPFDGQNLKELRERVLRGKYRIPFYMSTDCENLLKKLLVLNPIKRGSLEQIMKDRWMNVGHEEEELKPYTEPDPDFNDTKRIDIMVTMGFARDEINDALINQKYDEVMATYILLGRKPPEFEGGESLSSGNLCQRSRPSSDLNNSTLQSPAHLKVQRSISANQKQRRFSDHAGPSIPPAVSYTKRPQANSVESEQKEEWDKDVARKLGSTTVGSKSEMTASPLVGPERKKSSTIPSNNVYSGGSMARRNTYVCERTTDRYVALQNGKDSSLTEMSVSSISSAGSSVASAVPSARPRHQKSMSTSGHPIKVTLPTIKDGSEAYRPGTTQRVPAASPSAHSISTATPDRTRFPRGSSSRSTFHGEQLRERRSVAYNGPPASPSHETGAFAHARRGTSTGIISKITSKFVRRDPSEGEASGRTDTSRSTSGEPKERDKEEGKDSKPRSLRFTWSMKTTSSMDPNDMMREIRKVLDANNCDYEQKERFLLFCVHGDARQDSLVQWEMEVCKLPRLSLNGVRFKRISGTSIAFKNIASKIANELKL
Chain of Angiopoietin-1 receptor (Q02763 whole entry): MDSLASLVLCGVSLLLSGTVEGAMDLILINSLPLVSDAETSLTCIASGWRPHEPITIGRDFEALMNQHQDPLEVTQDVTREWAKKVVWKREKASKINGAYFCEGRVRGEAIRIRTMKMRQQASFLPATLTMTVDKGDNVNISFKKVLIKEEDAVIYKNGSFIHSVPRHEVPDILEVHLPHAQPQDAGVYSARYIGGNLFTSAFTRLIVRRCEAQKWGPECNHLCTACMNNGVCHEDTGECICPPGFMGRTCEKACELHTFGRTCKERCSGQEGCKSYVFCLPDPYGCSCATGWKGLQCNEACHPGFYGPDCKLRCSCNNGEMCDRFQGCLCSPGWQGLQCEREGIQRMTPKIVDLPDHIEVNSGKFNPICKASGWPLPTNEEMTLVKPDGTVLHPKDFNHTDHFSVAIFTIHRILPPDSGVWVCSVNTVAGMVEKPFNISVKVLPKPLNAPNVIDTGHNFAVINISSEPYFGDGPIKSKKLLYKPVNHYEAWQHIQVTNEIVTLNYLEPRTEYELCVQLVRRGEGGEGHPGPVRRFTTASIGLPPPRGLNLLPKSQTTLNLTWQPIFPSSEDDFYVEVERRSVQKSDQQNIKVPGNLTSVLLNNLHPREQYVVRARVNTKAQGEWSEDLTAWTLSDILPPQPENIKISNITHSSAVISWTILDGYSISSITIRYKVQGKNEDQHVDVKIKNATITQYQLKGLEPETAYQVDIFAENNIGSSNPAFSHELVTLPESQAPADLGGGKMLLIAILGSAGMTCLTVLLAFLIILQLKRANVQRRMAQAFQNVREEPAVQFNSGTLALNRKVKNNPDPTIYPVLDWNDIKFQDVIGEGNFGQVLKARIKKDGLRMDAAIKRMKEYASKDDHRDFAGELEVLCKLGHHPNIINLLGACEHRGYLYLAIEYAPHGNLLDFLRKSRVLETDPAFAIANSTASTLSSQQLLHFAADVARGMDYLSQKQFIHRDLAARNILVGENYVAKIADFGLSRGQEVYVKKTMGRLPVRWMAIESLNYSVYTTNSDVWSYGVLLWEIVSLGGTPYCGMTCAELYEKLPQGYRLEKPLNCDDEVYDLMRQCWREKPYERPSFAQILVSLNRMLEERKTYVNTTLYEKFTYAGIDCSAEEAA
Chain of Ribosomal protein S6 kinase alpha-2 (Homo sapiens) (Q15349 whole entry): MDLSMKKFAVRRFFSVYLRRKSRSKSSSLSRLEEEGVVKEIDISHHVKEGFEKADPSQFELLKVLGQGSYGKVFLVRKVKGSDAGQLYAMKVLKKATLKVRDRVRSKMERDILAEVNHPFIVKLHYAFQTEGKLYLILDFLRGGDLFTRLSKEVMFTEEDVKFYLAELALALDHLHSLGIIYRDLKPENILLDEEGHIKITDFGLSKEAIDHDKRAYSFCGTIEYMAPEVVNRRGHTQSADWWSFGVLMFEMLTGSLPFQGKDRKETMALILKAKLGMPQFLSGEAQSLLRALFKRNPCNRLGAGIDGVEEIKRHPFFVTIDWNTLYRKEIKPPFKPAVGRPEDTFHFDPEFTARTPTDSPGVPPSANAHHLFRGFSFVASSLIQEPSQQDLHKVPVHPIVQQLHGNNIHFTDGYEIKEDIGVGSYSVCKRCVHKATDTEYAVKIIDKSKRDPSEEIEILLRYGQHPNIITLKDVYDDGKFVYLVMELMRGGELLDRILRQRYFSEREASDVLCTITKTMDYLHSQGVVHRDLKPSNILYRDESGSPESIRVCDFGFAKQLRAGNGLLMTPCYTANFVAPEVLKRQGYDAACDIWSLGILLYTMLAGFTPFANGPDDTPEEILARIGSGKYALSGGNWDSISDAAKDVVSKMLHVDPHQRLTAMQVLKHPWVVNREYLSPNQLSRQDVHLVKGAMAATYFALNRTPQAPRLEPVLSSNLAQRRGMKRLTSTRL
Chain of Tyrosine-protein kinase Blk (Homo sapiens) (P51451 2-505 limits assumed): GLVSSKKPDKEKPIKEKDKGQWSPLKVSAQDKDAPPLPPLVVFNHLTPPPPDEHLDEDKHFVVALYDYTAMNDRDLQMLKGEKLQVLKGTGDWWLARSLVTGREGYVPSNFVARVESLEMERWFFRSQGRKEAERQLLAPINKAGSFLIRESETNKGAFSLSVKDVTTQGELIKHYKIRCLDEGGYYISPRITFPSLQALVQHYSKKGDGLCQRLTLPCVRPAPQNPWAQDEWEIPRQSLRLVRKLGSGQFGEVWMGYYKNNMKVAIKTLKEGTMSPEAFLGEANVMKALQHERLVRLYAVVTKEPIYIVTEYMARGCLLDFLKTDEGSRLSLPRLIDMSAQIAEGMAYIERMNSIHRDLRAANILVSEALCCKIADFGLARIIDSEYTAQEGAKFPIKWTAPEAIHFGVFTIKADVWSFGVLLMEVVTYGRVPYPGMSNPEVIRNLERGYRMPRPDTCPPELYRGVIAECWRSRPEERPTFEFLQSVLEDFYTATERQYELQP
Chain of Activated CDC42 kinase 1 (Homo sapiens) (Q07912 whole entry, looked up): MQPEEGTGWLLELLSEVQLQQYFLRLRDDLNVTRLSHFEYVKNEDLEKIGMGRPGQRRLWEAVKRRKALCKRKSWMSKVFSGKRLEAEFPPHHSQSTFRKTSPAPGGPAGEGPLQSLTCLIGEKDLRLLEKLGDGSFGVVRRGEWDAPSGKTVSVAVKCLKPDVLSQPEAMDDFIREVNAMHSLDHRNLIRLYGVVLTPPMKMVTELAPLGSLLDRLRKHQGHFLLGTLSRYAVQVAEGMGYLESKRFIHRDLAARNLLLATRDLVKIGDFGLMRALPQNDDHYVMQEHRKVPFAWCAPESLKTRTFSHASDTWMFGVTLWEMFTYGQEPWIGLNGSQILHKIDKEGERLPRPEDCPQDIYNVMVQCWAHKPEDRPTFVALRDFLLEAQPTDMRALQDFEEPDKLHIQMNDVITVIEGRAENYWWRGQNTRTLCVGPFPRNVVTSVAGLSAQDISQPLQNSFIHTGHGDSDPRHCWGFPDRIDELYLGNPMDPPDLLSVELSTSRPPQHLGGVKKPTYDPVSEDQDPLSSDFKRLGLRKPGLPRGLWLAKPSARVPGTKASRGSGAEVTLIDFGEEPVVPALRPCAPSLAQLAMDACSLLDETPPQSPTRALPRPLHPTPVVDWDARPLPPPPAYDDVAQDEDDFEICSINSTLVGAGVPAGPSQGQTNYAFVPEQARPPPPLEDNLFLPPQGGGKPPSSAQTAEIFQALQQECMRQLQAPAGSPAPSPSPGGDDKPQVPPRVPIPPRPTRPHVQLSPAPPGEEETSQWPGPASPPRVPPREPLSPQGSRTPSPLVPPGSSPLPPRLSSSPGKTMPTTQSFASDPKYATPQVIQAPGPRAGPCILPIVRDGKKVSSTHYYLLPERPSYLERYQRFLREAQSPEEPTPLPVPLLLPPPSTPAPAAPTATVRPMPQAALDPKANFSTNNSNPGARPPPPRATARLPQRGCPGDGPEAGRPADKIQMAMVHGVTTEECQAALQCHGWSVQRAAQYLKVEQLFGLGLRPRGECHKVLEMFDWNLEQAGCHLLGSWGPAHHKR
Chain of Tyrosine-protein kinase CSK (Homo sapiens) (P41240 2-450 limits assumed): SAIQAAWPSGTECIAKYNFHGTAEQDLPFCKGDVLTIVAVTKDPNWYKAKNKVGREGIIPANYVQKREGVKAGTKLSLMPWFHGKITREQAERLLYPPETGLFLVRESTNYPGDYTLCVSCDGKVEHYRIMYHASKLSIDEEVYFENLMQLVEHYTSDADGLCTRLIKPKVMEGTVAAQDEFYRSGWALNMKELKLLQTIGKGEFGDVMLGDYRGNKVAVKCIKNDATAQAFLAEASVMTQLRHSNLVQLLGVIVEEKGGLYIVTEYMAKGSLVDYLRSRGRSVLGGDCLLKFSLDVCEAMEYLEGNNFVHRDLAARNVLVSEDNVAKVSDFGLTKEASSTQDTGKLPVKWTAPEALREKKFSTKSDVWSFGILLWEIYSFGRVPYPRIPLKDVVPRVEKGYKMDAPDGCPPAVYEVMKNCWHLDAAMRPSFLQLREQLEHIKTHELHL

As a reminder, the EC50 is the midpoint of the concentration-response curve. A high value points to weaker potency. On to `COc1cc2c(Oc3ccc(-c4nc5ccccc5s4)cc3)ncnc2cc1OCCCN1CCCC1`, for which the residual activity was determined as 97% in experiment [1]; 98% in [2]; 19% in experiment [3]; 84% in [4]; 4% in experiment [5]; 93% in experiment [6]. In addition, the residual activity in experiment [7] came to 90%; in experiment [9], 93%; in experiment [10] it was 95%; in experiment [11] it was 112%; in experiment [12], 92%; in [13], 17%. In addition, the residual activity in experiment [14] was 106%; in [15], 98%. Besides, the concentration giving a half-maximal response (EC50) in experiment [8] turned out to be 140 nM.

Take `COc1cc2c(Oc3ccc(-c4nc5ccccc5s4)cc3F)ncnc2cc1OCCCN1CCN(C)CC1`: the residual activity in experiment [1] came to 89%; in [2], 104%; in experiment [3] it was 26%; in experiment [4] it was 45%; in experiment [5], 4%; in experiment [6], 93%. Also, the residual activity stood at 89% in experiment [7]; 90% in experiment [9]; 97% in experiment [10]; 112% in experiment [11]; 91% in experiment [12]; 3% in experiment [13]. In addition, the results for the residual activity in [14] and in experiment [15] were 90% and 100%, respectively. Moreover, the EC50 in experiment [8] came out at 300 nM.

Take `COc1cc2c(Oc3ccc(-c4nc5ccccc5s4)cc3)ncnc2cc1OCCCN1CCN(C)CC1`: the residual activity in experiment [1] was 90%; in experiment [2] it was 103%; in experiment [3], 10%; in experiment [4], 52%; in experiment [5], 5%; in [6], 103%. The residual activity is 96% in experiment [7]; 96% in [9]; 96% in experiment [10]; 124% in experiment [11]; 90% in experiment [12]; 18% in experiment [13]. In addition, the figures for the residual activity in experiment [14] and in [15] were 76% and 96%, respectively. The same molecule came in with an EC50 in [8] of 540 nM.
